System: U87MG human glioma xenografts
Assay: Biodistribution in athymic nude mice bearing U87MG human glioma xenografts
Format: in vivo
Conditions: 4 h p.i., tail vein injection
Method in brief: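 Female athymic nu/nu mice carried U87MG xenografts (5 × 10^6 cells s.c. in both upper shoulder flanks) and were used 4 weeks after inoculation. HPLC-purified 64Cu tracer in saline (~30 μCi/mL, 0.20 μm filtered) was given at ~3 μCi by tail vein. Five mice per time point (0.5, 1, 2, 4, 24 h p.i.) were killed by pentobarbital overdose. Heart blood and organs were weighed and γ-counted, giving %ID/g and %ID/organ.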

SMILES: [Cl][64Cu][Cl] [^64CuCl2]
- tumor uptake: 1.8 %ID/g

From article PMC3148415 (Molecular pharmaceutics, 2011)
